Source: PubChem BioAssay
Shown are actives, neighbours in structure and some others; about 3.1% of the full set was active somewhere.
KCNK3 block: human KCNK3 channel inhibition, primary screen | O14649 | CHO-KCNK3 thallium flux, FluxOR fluorescence; hits give low values | B-score at 10 µM | 0.84% of 340,000 active | AID 602410;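 active = B-score under library mean minus 4 SD, starting fluorescence ratio at most library mean plus 5 SD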;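 note: more negative B-score means stronger inhibition of thallium flux through KCNK3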
KCNK9 inh: human KCNK9 channel inhibition; Q9NPC2; HEK293 KCNK9, FluxOR thallium flux fluorescence; hits give low values; B-score at 10 µM; 1.2% of 310,000 active; AID 488922;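 active = ratio B-score over 3 SD below the library mean, with starting fluorescence within 5 SD of its mean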;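 note: negative B-score means less thallium flux so channel inhibition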
KCNQ1 act: human KCNQ1 channel potentiation or activation; P51787; B-score at 10 µM; 0.35% of 310,000 active; AID 2648; CHO-K1 KCNQ1, thallium flux FluxOR fluorescence; hits give high values;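 active = fluorescence ratio B-score, a plate-corrected score, at least three library SD, with initial intensity B-score within 5 SD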
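Material: CHO-K1 cells stably expressing KCNQ1. Medium: assay buffer for compound exposure, DMSO matched across wells. Reagent: K+/Tl+ depolarizing stimulus. Compound dosing: single-concentration screen. Times: 37 °C overnight plating, 90-min dark dye load, 20-min compound pretreatment. Technique: FluxOR Tl+ flux fluorescence.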
hERG rescue: shields human hERG channel from block by proarrhythmic agents; CHO-hERG, FluxOR thallium flux, dofetilide IC70 present; activation (rescue from dofetilide block), less the hit threshold, % at 10 µM; 0.51% of 310,000 active; AID 1511; Q12809;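 active = activation above the mean of controls blocked by dofetilide plus 5 SD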;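 note: thallium influx through hERG after potassium depolarization seen as dye fluorescence rise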
KCNQ1 block: blocks the human KCNQ1 potassium channel. P51787. CHO-K1 KCNQ1, FluxOR thallium flux fluorescence; hits give high values. B-score at 10 µM. 1.3% of 310,000 active. AID 2642;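 active = compounds whose thallium flux B-score, printed positive for inhibition, exceeds three library SD while starting fluorescence stays within three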;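 note: channel opened by potassium depolarization with thallium stimulus after 20 min compound exposure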
KCNK3 confirm: confirmation of human KCNK3 two-pore domain potassium channel inhibitors | 99% of 2,400 active | CHO-KCNK3 thallium flux, FluxOR fluorescence; 0% buffer, 100% carvedilol maximal block | ratio percent of control, % at 10 µM | shares compounds with KCNK3 block;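 active = ratio percent of control, averaged over triplicates, above buffer control mean plus 5 SD, cut at about 64% in these data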;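 note: ratio is the fluorescence rise from min to max over baseline after thallium stimulus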
KCNK3 noninduced: KCNK3 inhibitor counter-screen hit in non-induced cells; shares compounds with KCNK3 block; non-induced KCNK3 parental cells, FluxOR thallium flux; hits give low values; thallium flux ratio (lower = more inhibition) at 10 µM; 40% of 2,400 active; AID 651747;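 active = thallium flux ratio, averaged over three wells, more than 5 SD below the buffer control mean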;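 note: host cells are CHO cells without KCNK3 induction; ratio is peak minus trough fluorescence over baseline then normalized to buffer controls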
* marks the source's active call; other numbers are inactive results; i = inactive; . = no result given.

SMILES	KCNK3 block	KCNK9 inh	KCNQ1 act	hERG rescue	KCNQ1 block	KCNK3 confirm	KCNK3 noninduced
CCn1c(C(=O)N2CCc3ccccc3C2)cc2oc3ccccc3c21	-9.1*	i	i	-10	7*	120*	0.15*
N#Cc1ccccc1S(=O)(=O)N1CCN(C(=O)Cc2coc3cc(O)ccc23)CC1	-12*	.	.	.	.	0	i
COc1ccc(OC)c(C(c2nnnn2Cc2ccccc2)N2CCN(C)CC2)c1 (stereo not given)	i	i	i	-10	i	.	.
COc1cccc(CN(C)C(=O)c2cc(COc3ccc4ncccc4c3)on2)c1	-9.8*	i	i	-19	i	120*	i
CN(CC(=O)Nc1ccc(Cl)c(C(F)(F)F)c1)CC(=O)NC1CCCCC1	i	.	.	.	.	.	.
Cc1ccc(CNC(=S)NCc2ccncc2)cc1	i	i	i	-13	i	.	.
Cc1ccc(CNC(=O)/C=C/c2ccc(S(=O)(=O)N3CCOCC3)cc2)cc1	i	i	i	-10	i	.	.
CCCNC(=O)c1onc(CSc2ccc(F)cc2)c1C(=O)NCCOC	i	i	i	-7	i	.	.
S=C1NCCc2ccc(Cl)cc2C1c1ccccc1Cl (stereo not given)	-11*	-6.7*	i	-6	i	123*	i
CCCNC(=O)c1ccc(COc2ccc(CCC)cc2OC)o1	i	i	i	-5	i	.	.
COc1ccccc1NC(=S)N(C(C)C)C(C)c1ccccn1 (stereo not given)	i	i	i	-8	i	.	.
CCCCN(C(=O)CC1CCCC1)c1c(N)n(CCCC)c(=O)[nH]c1=O	i	.	.	.	.	.	.
CC1CCN(C(=O)c2ccc(-c3ccccc3Cl)o2)CC1	-9.2*	i	i	-20	i	123*	0.14*
CC1CC(Nc2ccccc2)c2ccccc2N1C(=O)c1ccco1 (stereo not given)	-13*	i	i	-10	i	115*	i
COc1cccc(CN(C)C(=O)c2ccc(COc3ccc(Cl)cc3)cc2)c1OC	-11*	i	i	-14	i	134*	0.15*
Cc1nn(C)c(C)c1CNC(=O)Nc1cccc(Cl)c1C	i	i	i	-15	i	.	.
Cc1noc(C)c1COC(=O)C1CCN(S(=O)(=O)c2c(Cl)cccc2Cl)CC1	-9*	i	i	-11	i	114*	i
COc1nc(-c2ccccc2)ccc1-c1noc(-c2ccccc2)n1	-12*	i	i	-5	i	99*	i
O=C(CCS(=O)(=O)Cc1ccccc1F)N1CCc2ccccc2C1	i	i	i	-3	i	.	.
O=S(=O)(Nc1ccc2c(c1)OCO2)c1ccc(F)c(F)c1	i	.	.	.	.	.	.
COc1cccc2cc(CC(=O)c3cc(C)ccc3C)c(=O)oc12	-9.6*	i	i	-8	i	82*	i
Cc1cc([N+](=O)[O-])nn1Cc1noc(C(=O)NCCCn2ccnc2)n1	i	i	i	-5	i	.	.
O=C(c1ccc2ccccc2c1)N1CCN(S(=O)(=O)/C=C/c2ccccc2)CC1	-9.1*	i	i	-10	i	96*	i
O=C(Nc1ccc(Cl)cc1)Nc1nnc(-c2ccncc2)s1	i	i	i	-11	i	.	.
O=C(COC(=O)CCc1c[nH]c2ccccc12)NCc1ccccc1	i	i	i	-3	i	.	.
SMILES	KCNK3 block	KCNK9 inh	KCNQ1 act	hERG rescue	KCNQ1 block	KCNK3 confirm	KCNK3 noninduced
CC1CCCC(C)N1C(=O)COC(=O)c1c[nH]c2ccccc12 (stereo not given)	i	.	.	.	.	.	.
Nc1ncnc2c1ncn2[C@@H]1O[C@H](CNCc2cn(CC(=O)NC3CC3)c3ccccc23)[C@@H](O)[C@H]1O	i	.	.	.	.	.	.
COc1ccc(S(=O)(=O)NCc2ccccn2)cc1NC(=O)c1ccccc1C	i	i	i	-6	i	.	.
Cn1c(SCc2cccc(Br)c2)nc2ccccc2c1=O	-10*	i	i	-14	i	160*	0.082*
CCN(CC)C(=O)c1nc[nH]c1C(=O)N1CCN(c2ccccc2)CC1	i	.	.	.	.	.	.
COc1cccc(NC(=S)N(CCN(C)C)Cc2cccs2)c1	i	i	i	-1	i	.	.
Cc1ccc(C)c(NC(=O)COC(=O)CCNC(=O)c2ccco2)c1	i	.	.	.	.	.	.
CCn1c2ccccc2c2nnc(SCc3ccccc3)nc21	-12*	-6.6*	i	-13	i	106*	i
O=C(CNC(=O)c1[nH]cnc1C(=O)NC(c1ccccc1)c1ccccc1)OCc1ccccc1	i	i	i	-19	i	.	.
CCOc1ccccc1C(=O)NCCCCNC(=O)c1ccccc1OCC	-9.8*	i	i	-13	i	94*	i
CCCCN(C)C(=O)c1ccc2c(c1)S(=O)(=O)c1ccccc1C2=O	i	i	i	-5	i	.	.
C=C(C)COc1ccc(-c2[nH]ncc2-c2ccccc2OC)c(O)c1	-9*	i	i	-9	i	96*	i
COc1cccc(/C=C2/CCC(CN(C)C)C2=O)c1 (stereo not given)	i	.	.	.	.	.	.
CCOc1ccc(C(=O)Nc2ccc(N3CCN(C(C)=O)CC3)cc2)cc1[N+](=O)[O-]	i	i	i	-8	i	.	.
O=C(Nc1ccc2c(c1)Cc1ccccc1-2)c1ccc(Br)o1	-10*	i	i	-7	i	86*	i
O=C(Nc1ccc(Br)c(C(F)(F)F)c1)c1ccc(C(F)(F)F)cc1	-10*	i	i	-23	12*	119*	0.1*
COc1ccc(-c2nn(-c3ccccc3)cc2C(=O)Nc2ccc(C(=O)O)cc2)cc1	i	i	i	-1	i	.	.
O=C(N/N=C/c1cccnc1)c1cc2c(ccc3ccccc32)o1	i	i	i	-6	i	.	.
Cc1ccc(NC(=O)N(Cc2ccco2)C(C)c2ccco2)cc1C (stereo not given)	-9*	i	i	-8	i	110*	i
CCN(CC)C(=O)C(Oc1ccc(S(=O)(=O)N2CCCC2)cc1[N+](=O)[O-])c1ccccc1 (stereo not given)	-11*	-7.1*	i	-3	i	98*	i
